Measurements taken from ChEMBL document CHEMBL1687848, “In vitro effect of qnrA1, qnrB1, and qnrS1 genes on fluoroquinolone activity against isogenic Escherichia coli isolates with mutations in gyrA and parC” (2011).
Converted amounts (≈) assume the structure as drawn.

Columns and labels:
Type in all cases: functional
Escherichia coli [1] = assay: Antibacterial activity against qnrS gene expressing Escherichia coli ATCC 25922 harboring ParC S80R mutant and pBK-QnrS1 by broth microdilution method
Escherichia coli [2] = assay: Antibacterial activity against Escherichia coli ATCC 25922 harboring ParC S80R mutant by broth microdilution method
Escherichia coli [3] = assay: Antibacterial activity against qnrS gene expressing Escherichia coli ATCC 25922 harboring GyrA S83L mutant and pBK-QnrS1 by broth microdilution method
Escherichia coli [4] = assay: Antibacterial activity against qnrB gene expressing Escherichia coli ATCC 25922 harboring GyrA S83L mutant and pBK-QnrB1 by broth microdilution method
Escherichia coli [5] = assay: Antibacterial activity against qnrA gene expressing Escherichia coli ATCC 25922 harboring GyrA S83L mutant and pBK-QnrA1 by broth microdilution method
Escherichia coli [6] = assay: Antibacterial activity against qnrB gene expressing Escherichia coli ATCC 25922 harboring ParC S80R mutant and pBK-QnrB1 by broth microdilution method
Escherichia coli [7] = assay: Antibacterial activity against qnrA gene expressing Escherichia coli ATCC 25922 harboring ParC S80R mutant and pBK-QnrA1 by broth microdilution method
Escherichia coli [8] = assay: Antibacterial activity against Escherichia coli ATCC 25922 expressing qnrA gene and pBK-QnrA1 by broth microdilution method
Escherichia coli [9] = assay: Antibacterial activity against Escherichia coli ATCC 25922 expressing qnrB gene and pBK-QnrB1 by broth microdilution method
Escherichia coli [10] = assay: Antibacterial activity against Escherichia coli ATCC 25922 expressing qnrS gene and pBK-QnrS1 by broth microdilution method
Escherichia coli [11] = assay: Antibacterial activity against Escherichia coli ATCC 25922 by broth microdilution method
Escherichia coli [12] = assay: Antibacterial activity against Escherichia coli ATCC 25922 harboring GyrA S83L mutant by broth microdilution method
Escherichia coli [13] = assay: Antibacterial activity against Escherichia coli ATCC 25922 harboring GyrA S83L mutant and ParC S80R mutant by broth microdilution method
Escherichia coli [14] = assay: Antibacterial activity against qnrA gene expressing Escherichia coli ATCC 25922 harboring ParC S80R mutant, ParC S80R mutant and pBK-QnrA1 by broth microdilution method
Escherichia coli [15] = assay: Antibacterial activity against qnrB gene expressing Escherichia coli ATCC 25922 harboring ParC S80R mutant, ParC S80R mutant and pBK-QnrB1 by broth microdilution method
Escherichia coli [16] = assay: Antibacterial activity against qnrS gene expressing Escherichia coli ATCC 25922 harboring ParC S80R mutant, ParC S80R mutant and pBK-QnrS1 by broth microdilution method
Escherichia coli [17] = assay: Antibacterial activity against Escherichia coli ATCC 25922 assessed as mutant prevention concentration
Escherichia coli [18] = assay: Antibacterial activity against Escherichia coli ATCC 25922 expressing qnrA gene and pBK-QnrA1 assessed as mutant prevention concentration
Escherichia coli [19] = assay: Antibacterial activity against Escherichia coli ATCC 25922 expressing qnrB gene and pBK-QnrB1 assessed as mutant prevention concentration
Escherichia coli [20] = assay: Antibacterial activity against Escherichia coli ATCC 25922 expressing qnrS gene and pBK-QnrS1 assessed as mutant prevention concentration
Escherichia coli [21] = assay: Antibacterial activity against Escherichia coli ATCC 25922 harboring GyrA S83L mutant assessed as mutant prevention concentration
Escherichia coli [22] = assay: Antibacterial activity against qnrA gene expressing Escherichia coli ATCC 25922 harboring GyrA S83L mutant and pBK-QnrA1 assessed as mutant prevention concentration
Escherichia coli [23] = assay: Antibacterial activity against qnrB gene expressing Escherichia coli ATCC 25922 harboring GyrA S83L mutant and pBK-QnrB1 assessed as mutant prevention concentration
Escherichia coli [24] = assay: Antibacterial activity against qnrS gene expressing Escherichia coli ATCC 25922 harboring GyrA S83L mutant and pBK-QnrS1 assessed as mutant prevention concentration
Escherichia coli [25] = assay: Antibacterial activity against Escherichia coli ATCC 25922 assessed as earliest time required to resistant colonies visible one step below mutant prevention concentration
Escherichia coli [26] = assay: Antibacterial activity against Escherichia coli ATCC 25922 expressing qnrA gene and pBK-QnrA1 assessed as earliest time required to resistant colonies visible one step below mutant prevention concentration
Escherichia coli [27] = assay: Antibacterial activity against Escherichia coli ATCC 25922 expressing qnrB gene and pBK-QnrB1 assessed as earliest time required to resistant colonies visible one step below mutant prevention concentration
Escherichia coli [28] = assay: Antibacterial activity against Escherichia coli ATCC 25922 expressing qnrS gene and pBK-QnrS1 assessed as earliest time required to resistant colonies visible one step below mutant prevention concentration
Escherichia coli [29] = assay: Antibacterial activity against Escherichia coli ATCC 25922 harboring GyrA S83L mutant assessed as earliest time required to resistant colonies visible one step below mutant prevention concentration
Escherichia coli [30] = assay: Antibacterial activity against qnrA gene expressing Escherichia coli ATCC 25922 harboring GyrA S83L mutant and pBK-QnrA1 assessed as earliest time required to resistant colonies visible one step below mutant prevention concentration
Escherichia coli [31] = assay: Antibacterial activity against qnrB gene expressing Escherichia coli ATCC 25922 harboring GyrA S83L mutant and pBK-QnrB1 assessed as earliest time required to resistant colonies visible one step below mutant prevention concentration
Escherichia coli [32] = assay: Antibacterial activity against qnrS gene expressing Escherichia coli ATCC 25922 harboring GyrA S83L mutant and pBK-QnrS1 assessed as earliest time required to resistant colonies visible one step below mutant prevention concentration
Escherichia coli [33] = assay: Antibacterial activity against Escherichia coli ATCC 25922 assessed as resistant colonies recovered one step below mutant prevention concentration
In short: (§1)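 Resistant colonies recovered from Mueller-Hinton plates one concentration step below the MPC for each fluoroquinolone were retested for MIC. Mutants taken from plated concentrations closest to the MPC had the QRDRs of gyrA and parC analysed.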

Escherichia coli [34] = assay: Antibacterial activity against Escherichia coli ATCC 25922 harboring GyrA S83L mutant assessed as resistant colonies recovered one step below mutant prevention concentration; in short: as §1
Escherichia coli [35] = assay: Antibacterial activity against qnrA gene expressing Escherichia coli ATCC 25922 harboring GyrA S83L mutant and pBK-QnrA1 assessed as resistant colonies recovered one step below mutant prevention concentration; in short: as §1
Escherichia coli [36] = assay: Antibacterial activity against qnrS gene expressing Escherichia coli ATCC 25922 harboring GyrA S83L mutant and pBK-QnrS1 assessed as resistant colonies recovered one step below mutant prevention concentration; in short: as §1

C[C@H]1COc2c(N3CCN(C)CC3)c(F)cc3c(=O)c(C(=O)O)cn1c23.C[C@H]1COc2c(N3CCN(C)CC3)c(F)cc3c(=O)c(C(=O)O)cn1c23.O [LEVOFLOXACIN]
MBC (Escherichia coli [1]): 0.25 µg/mL
MIC (Escherichia coli [1]): 0.25 µg/mL
MBC (Escherichia coli [2]): 0.008 µg/mL
MBC (Escherichia coli [3]): 2 µg/mL
MBC (Escherichia coli [4]): 0.5 µg/mL
MIC (Escherichia coli [4]): 0.25 µg/mL
MBC (Escherichia coli [5]): 0.5 µg/mL
MBC (Escherichia coli [6]): 0.5 µg/mL
MIC (Escherichia coli [6]): 0.25 µg/mL
MBC (Escherichia coli [7]): 0.5 µg/mL
MIC (Escherichia coli [7]): 0.25 µg/mL
MBC (Escherichia coli [8]): 0.5 µg/mL
MBC (Escherichia coli [9]): 0.25 µg/mL
MBC (Escherichia coli [10]): 0.5 µg/mL
MIC (Escherichia coli [10]): 0.125 µg/mL
MBC (Escherichia coli [11]): 0.03 µg/mL
MBC (Escherichia coli [12]): 0.25 µg/mL
MIC (Escherichia coli [12]): 0.125 µg/mL
MBC (Escherichia coli [13]): 0.25 µg/mL
MIC (Escherichia coli [13]): 0.25 µg/mL
MBC (Escherichia coli [14]): 4 µg/mL
MIC (Escherichia coli [14]): 2 µg/mL
MBC (Escherichia coli [15]): 1 µg/mL
MBC (Escherichia coli [16]): 4 µg/mL
MIC (Escherichia coli [16]): 4 µg/mL
Activity (Escherichia coli [17]): 2 µg/mL
Activity (Escherichia coli [18]): 8 µg/mL
Activity (Escherichia coli [19]): 4 µg/mL
Activity (Escherichia coli [20]): 4 µg/mL
Activity (Escherichia coli [21]): 4 µg/mL
Activity (Escherichia coli [22]): 32 µg/mL
Activity (Escherichia coli [23]): 16 µg/mL
Activity (Escherichia coli [24]): 16 µg/mL
Time (Escherichia coli [25]): 48 h
Time (Escherichia coli [26]): 24 h
Time (Escherichia coli [27]): 48 h
Time (Escherichia coli [28]): 24 h
Time (Escherichia coli [29]): 24 h
Time (Escherichia coli [30]): 24 h
Time (Escherichia coli [31]): 72 h
Time (Escherichia coli [32]): 96 h
MIC (Escherichia coli [33]): 0.125 µg/mL
MIC (Escherichia coli [34]): 2 µg/mL
MIC (Escherichia coli [35]): 2 µg/mL
MIC (Escherichia coli [36]): 4 µg/mL

O=C(O)c1cn(C2CC2)c2cc(N3CCNCC3)c(F)cc2c1=O [CIPROFLOXACIN]
MBC (Escherichia coli [1]): 0.25 µg/mL (≈ 0.754 µM)
MBC (Escherichia coli [2]): 0.004 µg/mL (≈ 0.0121 µM)
MBC (Escherichia coli [3]): 1 µg/mL (≈ 3.02 µM)
MBC (Escherichia coli [4]): 0.5 µg/mL (≈ 1.51 µM)
MBC (Escherichia coli [5]): 0.5 µg/mL (≈ 1.51 µM)
MBC (Escherichia coli [6]): 0.25 µg/mL (≈ 0.754 µM)
MBC (Escherichia coli [7]): 0.25 µg/mL (≈ 0.754 µM)
MBC (Escherichia coli [8]): 0.125 µg/mL (≈ 0.377 µM)
MBC (Escherichia coli [9]): 0.125 µg/mL (≈ 0.377 µM)
MBC (Escherichia coli [10]): 0.25 µg/mL (≈ 0.754 µM)
MBC (Escherichia coli [11]): 0.015 µg/mL (≈ 0.0453 µM)
MBC (Escherichia coli [12]): 0.125 µg/mL (≈ 0.377 µM)
MBC (Escherichia coli [13]): 2 µg/mL (≈ 6.04 µM)
MBC (Escherichia coli [14]): 4 µg/mL (≈ 12.1 µM)
MBC (Escherichia coli [15]): 2 µg/mL (≈ 6.04 µM)
MBC (Escherichia coli [16]): 4 µg/mL (≈ 12.1 µM)
Activity (Escherichia coli [17]): 1 µg/mL
Activity (Escherichia coli [18]): 8 µg/mL
Activity (Escherichia coli [19]): 2 µg/mL
Activity (Escherichia coli [20]): 4 µg/mL
Activity (Escherichia coli [21]): 4 µg/mL
Activity (Escherichia coli [22]): 16 µg/mL
Activity (Escherichia coli [23]): 8 µg/mL
Activity (Escherichia coli [24]): 8 µg/mL
Time (Escherichia coli [25]): 48 h
Time (Escherichia coli [26]): 48 h
Time (Escherichia coli [27]): 72 h
Time (Escherichia coli [28]): 24 h
Time (Escherichia coli [29]): 24 h
Time (Escherichia coli [30]): 24 h
Time (Escherichia coli [31]): 24 h
Time (Escherichia coli [32]): 24 h
